Experiments:
Glutamate NMDA receptor = assay: Inhibition of [3H]glycine binding to NMDA receptor in rat brain membranes; format: cell membranes
Method in brief: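 [3H]glycine displaced from rat hippocampal membranes in presence of 10 µM glutamic acid; 4-5 inhibitor concentrations giving 20-90% inhibition of specific binding; Ki derived; number of experiments given per value.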

Mus musculus [1] = assay: Protection of mice against maximal e-shock at 0.7 mg/kg; format: functional
Method in brief: (§1)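 Male Swiss mice, 10 per dose, dosed intraperitoneally (vehicle 8 parts DMSO, 10 parts H2O); doses spanned 0.3-100 mg/kg depending on compound. Maximal electroshock applied 30 or 60 min later; tonic hind limb extension scored as unprotected. Dose-response fitted to a hyperbolic function giving ID50.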

Rattus norvegicus [2] = assay: Effect on brain tissue level after 1h at 5 mg/kg, iv; format: ADME, organism-based, Wistar; parameters: dose 5 mg/kg, route intravenous; conditions: in vivo
Method in brief: (§2)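 Male Wistar rats given 5 mg/kg intravenously; plasma and brain tissue levels measured at 6 min and 1 h, n = 3 per time; brain expressed as µmol/kg.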

Rattus norvegicus [3] = assay: Effect on brain tissue level after 6 min at 5 mg/kg, iv; format: ADME, organism-based, Wistar; parameters: dose 5 mg/kg, route intravenous; conditions: in vivo, 0.1 h; method in brief: as §2
L cells = assay: Cytotoxicity against mouse fibroblast L(tk-) cells transfected with human NMDA using LDH assay; format: functional, cell-based; conditions: L929
Method in brief: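 Mouse L(tk-) fibroblast clone L12-G10 co-transfected with dexamethasone-inducible human NR1a/NR2A; seeded 15 × 10^3 cells/well, grown overnight, then receptor expression induced with 4 µM dexamethasone in Mg2+-free medium with 5% FCS (supplies glutamate and glycine) and 50 mM KCl. Compounds added at increasing, trypan-blue-verified nontoxic concentrations for 24 h. Cell death read as LDH release (INT formazan, 490 nm) relative to total LDH; four-parameter logistic fit for IC50.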

Mus musculus [4] = assay: Protection of mice against maximal e-shock at 30 mg/kg; format: functional; method in brief: as §1
D(2) dopamine receptor = D(2) dopamine receptor (Rattus norvegicus, UniProt P61169); assay: Displacement of [3H]raclopride from dopamine receptor D2 in rat striatal membrane; format: cell membranes, Striatum
Mus musculus [5] = assay: Protection of mice against maximal e-shock after 30 min at 15.5 mg/kg; format: functional; method in brief: as §1
Mus musculus [6] = assay: Protection of mice against maximal e-shock after 60 min at 13.5 mg/kg; format: functional; method in brief: as §1
Rattus norvegicus [7] = assay: Effect on brain tissue level after 1h at 10 mg/kg, iv; format: ADME, organism-based, Wistar; parameters: dose 10 mg/kg, route intravenous; conditions: in vivo
Method in brief: (§3)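 Male Wistar rats given 10 mg/kg intravenously; plasma and brain tissue levels measured 6 min (n = 3) and 1 h (n = 3) after dosing; brain expressed as µmol/kg.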

Mus musculus [8] = assay: Protection of mice against maximal e-shock after 30 min at 43 mg/kg; format: functional; method in brief: as §1
Rattus norvegicus [9] = assay: Effect on brain tissue level after 6 min at 10mg/kg, iv; format: ADME, organism-based, Wistar; conditions: in vivo, 0.1 h; method in brief: as §3

Chain of D(2) dopamine receptor (P61169 whole entry): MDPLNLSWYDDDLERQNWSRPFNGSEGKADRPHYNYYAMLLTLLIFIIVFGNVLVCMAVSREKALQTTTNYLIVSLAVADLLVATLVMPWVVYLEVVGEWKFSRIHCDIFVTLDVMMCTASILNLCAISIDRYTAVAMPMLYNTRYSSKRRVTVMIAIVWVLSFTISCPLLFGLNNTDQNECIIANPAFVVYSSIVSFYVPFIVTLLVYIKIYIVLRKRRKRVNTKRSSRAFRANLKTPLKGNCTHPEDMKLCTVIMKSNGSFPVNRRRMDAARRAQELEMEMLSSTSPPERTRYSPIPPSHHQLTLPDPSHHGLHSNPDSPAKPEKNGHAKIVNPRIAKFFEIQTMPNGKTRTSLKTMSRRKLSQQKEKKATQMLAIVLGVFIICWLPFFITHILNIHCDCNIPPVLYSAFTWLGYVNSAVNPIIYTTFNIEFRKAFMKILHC

Row | SMILES | Ki (Glutamate NMDA receptor) | IC50 (L cells) | also measured
1 | O=c1[nH]c2cc(Cl)ccc2c(O)c1-c1ccccc1 | 151 nM | – | –
2 | CC(C)c1c(Cl)sc2nc(O)c(-c3ccccc3)c(O)c12 | 6.6 nM | – | –
3 | CCC(C)c1c(Cl)sc2nc(O)c(-c3ccccc3)c(O)c12 (centres undefined) | 5.8 nM | – | –
4 | CCc1c(Br)sc2nc(O)c(-c3ccccc3)c(O)c12 | 10.5 nM | – | –
5 | COCc1csc2nc(O)c(-c3cccc(Oc4ccccc4)c3)c(O)c12 | 36 nM | 55.8 µM | –
6 | COCc1c(Cl)sc2nc(O)c(-c3cccc(Oc4ccccc4)c3)c(O)c12 | 1.6 nM | 15.7 µM | Activity (Mus musculus [4]): 30%
7 | Cc1c(Cl)sc2nc(O)c(-c3cccc(Oc4ccccc4)c3)c(O)c12 | 23 nM | > 200 µM | –
8 | Oc1nc2sccc2c(O)c1-c1cccc(Oc2ccccc2)c1 | 368 nM | 89.2 µM | –
9 | CCc1csc2nc(O)c(-c3ccccc3)c(O)c12 | 530 nM | – | –
10 | CC(C)c1c(Cl)sc2nc(S)c(-c3ccccc3)c(O)c12 | 890 nM | – | –
11 | NCCc1c(Cl)sc2[nH]c(=O)c(-c3cccc(Oc4ccccc4)c3)c(O)c12 | 16500 nM | – | IC50 (D(2) dopamine receptor): > 30 µM
12 | Cc1csc2nc(O)c(-c3cccc(Oc4ccccc4)c3)c(O)c12 | 330 nM | > 250 µM | –
13 | Oc1nc2sc(Br)cc2c(O)c1-c1ccccc1 | 1770 nM | – | –
14 | CCc1c(Cl)sc2nc(O)c(-c3ccccc3)c(O)c12 | 8.9 nM | – | –
15 | Cc1sc2nc(O)c(-c3ccccc3)c(O)c2c1C | 1270 nM | – | –
16 | CCc1c(Cl)sc2nc(O)c(-c3cccc(Oc4ccccc4)c3)c(O)c12 | 1.11 nM | – | Activity (Mus musculus [5]): 50%; Activity (Mus musculus [6]): 50%
17 | Oc1nc2scc(C3CC3)c2c(O)c1-c1ccccc1 | 4750 nM | – | –
18 | Oc1nc2sc3c(c2c(O)c1-c1cccs1)CCCC3 | 23100 nM | – | –

Row | SMILES | Ki (Glutamate NMDA receptor) | IC50 (L cells) | also measured
19 | Oc1nc2sc(Cl)c(C3CCCCC3)c2c(O)c1-c1cccc(Oc2ccccc2)c1 | > 30000 nM | > 50 µM | –
20 | CCCc1c(Cl)sc2nc(O)c(-c3cccc(Oc4ccccc4)c3)c(O)c12 | 4.12 nM | 15.9 µM | –
21 | Oc1nc2sc3c(c2c(O)c1-c1cccc(Oc2ccccc2)c1)CCC3 | 118 nM | – | –
22 | CC(C)c1c(Cl)sc2nc(O)c(-c3cccc(Oc4ccccc4)c3)c(O)c12 | 1.46 nM | 5.2 µM | brain level (Rattus norvegicus [7]): 0.28 µmol/kg; Activity (Mus musculus [8]): 50%; brain level (Rattus norvegicus [9]): 3.5 µmol/kg
23 | Cc1cc2c(O)c(-c3cccs3)c(O)nc2s1 | 22700 nM | – | –
24 | Cc1csc2nc(O)c(-c3cccs3)c(O)c12 | 34000 nM | – | –
25 | CCC(C)c1csc2nc(O)c(-c3ccccc3)c(O)c12 (centres undefined) | 940 nM | – | –
26 | Oc1nc2sc3c(c2c(O)c1-c1cccc(Oc2ccccc2)c1)CCCS3 | 37 nM | > 250 µM | –
27 | Oc1nc2cscc2c(O)c1-c1ccccc1 | 26000 nM | – | –
28 | Oc1nc2sc(Cl)c(C3CC3)c2c(O)c1-c1ccccc1 | 58 nM | – | –
29 | Oc1nc2sc(Cl)c(C3CC3)c2c(O)c1-c1cccc(Oc2ccccc2)c1 | 9.5 nM | – | –
30 | O=c1[nH]c2ccccc2c(O)c1-c1ccccc1 | 12200 nM | – | –
31 | CC1=C(CN)SC2NC(=O)C(c3cccc(Oc4ccccc4)c3)=C(O)C12 (centres undefined) | 1980 nM | – | –
32 | Oc1nc2sc3c(c2c(O)c1-c1cccc(Oc2ccccc2)c1)CCCC3 | 392 nM | > 30 µM | –
33 | CCCCCCc1c(Cl)sc2nc(O)c(-c3cccc(Oc4ccccc4)c3)c(O)c12 | 80 nM | > 50 µM | –
34 | Oc1nc2sc(Cl)cc2c(O)c1-c1cccc(Oc2ccccc2)c1 | 16.6 nM | 15.4 µM | Activity (Mus musculus [4]): 10%
35 | CC(C)c1c(Cl)sc2nc(S)c(-c3cccc(Oc4ccccc4)c3)c(O)c12 | 139 nM | – | –

More lines, main results first:

Row | Ki (Glutamate NMDA receptor) | SMILES | IC50 (L cells) | also measured
36 | 1.4 nM | O=c1[nH]c2cc(Cl)ccc2c(O)c1-c1cccc(Oc2ccccc2)c1 | – | Activity (Mus musculus [1]): 50%; brain level (Rattus norvegicus [2]): 1.4 µmol/kg; brain level (Rattus norvegicus [3]): 5.5 µmol/kg
37 | 2 nM | CCC(C)c1c(Cl)sc2nc(O)c(-c3cccc(Oc4ccccc4)c3)c(O)c12 (centres undefined) | 7.9 µM | –
38 | 1530 nM | CC(C)c1csc2nc(O)c(-c3ccccc3)c(O)c12 | – | –
39 | 179 nM | CCc1csc2nc(O)c(-c3cccc(Oc4ccccc4)c3)c(O)c12 | > 50 µM | –
40 | 96 nM | CCC(C)c1csc2nc(O)c(-c3cccc(Oc4ccccc4)c3)c(O)c12 (centres undefined) | > 50 µM | –
41 | 267 nM | Cc1c(Cl)sc2nc(O)c(-c3ccccc3)c(O)c12 | – | –
42 | 16400 nM | Oc1nc2sccc2c(O)c1-c1ccccc1 | – | –
43 | 69 nM | OCc1c(Cl)sc2nc(O)c(-c3cccc(Oc4ccccc4)c3)c(O)c12 | – | –
44 | 97500 nM | Oc1nc2ccsc2c(O)c1-c1ccccc1 | – | –
45 | 8300 nM | Cc1csc2nc(O)c(-c3ccccc3)c(O)c12 | – | –
46 | 4300 nM | Oc1nc2sc3c(c2c(O)c1-c1ccccc1)CCCC3 | – | –
47 | 3100 nM | CCc1cc2c(O)c(-c3ccccc3)c(O)nc2s1 | – | –
48 | 4550 nM | NCCc1c(Cl)sc2nc(O)c(-c3ccccc3)c(O)c12 | – | IC50 (D(2) dopamine receptor): > 10 µM
49 | 390 nM | Cc1c(Br)sc2nc(O)c(-c3ccccc3)c(O)c12 | – | –
50 | 3.3 nM | CC(C)(C)c1c(Cl)sc2nc(O)c(-c3cccc(Oc4ccccc4)c3)c(O)c12 | 15.5 µM | –
51 | 9500 nM | Cc1cc2c(O)c(-c3ccccc3)c(O)nc2s1 | – | –
